According to ChEMBL document CHEMBL1156108, “Synthesis and biological evaluation of p38alpha kinase-targeting dialkynylimidazoles” (Bioorg Med Chem Lett, 2009):
pIC50: −log10 of the molar value. Each block holds one compound with its values, some of them ahead of it.

Assays:
[1] = target: T1, Mitogen-activated protein kinase 14 (Homo sapiens, UniProt Q16539); experiment: Inhibition of p38alpha at 10 uM by FRET assay
How it was run: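 Single-concentration screen against p38α, read at a fixed 60 min time-point. Reported as percent inhibition from tests run in duplicate.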

[2] = target: CYP2D6 (Homo sapiens, UniProt P10635); experiment: Inhibition of CYP2D6 at 10 uM; type: ADME
[3] = target: Cyclin-dependent kinase 1/cyclin B (Homo sapiens) (UniProt P06493+P14635+Q8WWL7+O95067); experiment: Inhibition of human CDK1/cyclin B at 20 uM by FRET assay; type: protein-complex assay
[4] = target: T1, Mitogen-activated protein kinase 14; experiment: Inhibition of p38alpha by FRET assay
[5] = target: Mitogen-activated protein kinase 11 (Homo sapiens, UniProt Q15759); experiment: Inhibition of p38beta by FRET assay
[6] = Selectivity ratio for IC50 of p38alpha to IC50 of p38beta
[7] = target: T2, Mitogen-activated protein kinase kinase kinase kinase 4 (Homo sapiens, UniProt O95819); experiment: Inhibition of human MAP4K4 by FRET assay
[8] = target: Tyrosine-protein kinase ABL1 (Homo sapiens) (UniProt P00519); experiment: Inhibition of human ABL1 at 20 uM by FRET assay
[9] = target: Activin receptor type-1B (Homo sapiens) (UniProt P36896); experiment: Inhibition of human ALK4 at 20 uM by FRET assay
[10] = target: RAC-alpha serine/threonine-protein kinase (Homo sapiens) (UniProt P31749); experiment: Inhibition of human AKT1 at 20 uM by FRET assay
[11] = target: Aurora kinase A (Homo sapiens) (UniProt O14965); experiment: Inhibition of human Aurora A at 20 uM by FRET assay
[12] = target: Tyrosine-protein kinase BTK (Homo sapiens) (UniProt Q06187); experiment: Inhibition of human BTK at 20 uM by FRET assay
[13] = target: Serine/threonine-protein kinase Chk1 (Homo sapiens) (UniProt O14757); experiment: Inhibition of human CHK1 at 20 uM by FRET assay
[14] = target: Casein kinase I isoform gamma-2 (Homo sapiens) (UniProt P78368); experiment: Inhibition of human CK1gamma2 at 20 uM by FRET assay
[15] = target: Casein kinase II subunit alpha (Homo sapiens) (UniProt P68400); experiment: Inhibition of human CK2alpha1 at 20 uM by FRET assay
[16] = target: Dual specificity tyrosine-phosphorylation-regulated kinase 3 (Homo sapiens) (UniProt O43781); experiment: Inhibition of human DYRK3 at 20 uM by FRET assay
[17] = target: Epidermal growth factor receptor (Homo sapiens) (UniProt P00533); experiment: Inhibition of human EGFR at 20 uM by FRET assay
[18] = target: Ephrin type-A receptor 2 (Homo sapiens) (UniProt P29317); experiment: Inhibition of human EPHA2 at 20 uM by FRET assay
[19] = target: Receptor tyrosine-protein kinase erbB-2 (Homo sapiens) (UniProt P04626); experiment: Inhibition of human ERBB2 at 20 uM by FRET assay
[20] = target: Fibroblast growth factor receptor 1 (Homo sapiens) (UniProt P11362); experiment: Inhibition of human FGFR1 at 20 uM by FRET assay
[21] = target: Receptor-type tyrosine-protein kinase FLT3 (Homo sapiens) (UniProt P36888); experiment: Inhibition of human FLT3 at 20 uM by FRET assay
[22] = target: Serine/threonine-protein kinase mTOR (Homo sapiens) (UniProt P42345); experiment: Inhibition of human FRAP1 at 20 uM by FRET assay
[23] = target: Glycogen synthase kinase-3 beta (Homo sapiens) (UniProt P49841); experiment: Inhibition of human GSK3-beta at 20 uM by FRET assay
[24] = target: Insulin-like growth factor 1 receptor (Homo sapiens) (UniProt P08069); experiment: Inhibition of human IGF1R at 20 uM by FRET assay
[25] = target: Inhibitor of nuclear factor kappa-B kinase subunit beta (Homo sapiens) (UniProt O14920); experiment: Inhibition of human IKK-beta at 20 uM by FRET assay
[26] = target: Insulin receptor (Homo sapiens) (UniProt P06213); experiment: Inhibition of human INSR at 20 uM by FRET assay
[27] = target: Interleukin-1 receptor-associated kinase 4 (Homo sapiens) (UniProt Q9NWZ3); experiment: Inhibition of human IRAK4 at 20 uM by FRET assay
[28] = target: Tyrosine-protein kinase JAK3 (Homo sapiens) (UniProt P52333); experiment: Inhibition of human JAK3 at 20 uM by FRET assay
[29] = target: Vascular endothelial growth factor receptor 2 (Homo sapiens) (UniProt P35968); experiment: Inhibition of human KDR at 20 uM by FRET assay
[30] = target: Mast/stem cell growth factor receptor Kit (Homo sapiens) (UniProt P10721); experiment: Inhibition of human KIT at 20 uM by FRET assay
[31] = target: Tyrosine-protein kinase Lck (Homo sapiens) (UniProt P06239); experiment: Inhibition of human LCK at 20 uM by FRET assay
[32] = target: Dual specificity mitogen-activated protein kinase kinase 1 (Homo sapiens) (UniProt Q02750); experiment: Inhibition of human MEK1 at 20 uM by FRET assay
[33] = target: T2, Mitogen-activated protein kinase kinase kinase kinase 4; experiment: Inhibition of human MAP4K4 at 20 uM by FRET assay
[34] = target: Mitogen-activated protein kinase 1 (Homo sapiens) (UniProt P28482); experiment: Inhibition of human ERK2 at 20 uM by FRET assay
[35] = target: Mitogen-activated protein kinase 12 (Homo sapiens) (UniProt P53778); experiment: Inhibition of human p38-gamma at 20 uM by FRET assay
[36] = target: Mitogen-activated protein kinase 13 (Homo sapiens) (UniProt O15264); experiment: Inhibition of human p38delta at 20 uM by FRET assay
How it was run: (§1)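 Single-point screen at one fixed concentration, run across a panel of 53 additional human kinases, which includes this enzyme.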

[37] = target: Mitogen-activated protein kinase 8 (Homo sapiens) (UniProt P45983); experiment: Inhibition of human JNK1 at 20 uM by FRET assay
[38] = target: Mitogen-activated protein kinase 9 (Homo sapiens) (UniProt P45984); experiment: Inhibition of human JNK2 at 20 uM by FRET assay
[39] = target: MAP kinase-activated protein kinase 2 (Homo sapiens) (UniProt P49137); experiment: Inhibition of human MAPKAPK2 at 20 uM by FRET assay
[40] = target: Serine/threonine-protein kinase MARK2 (Homo sapiens) (UniProt Q7KZI7); experiment: Inhibition of human MARK2 at 20 uM by FRET assay
[41] = target: Hepatocyte growth factor receptor (Homo sapiens) (UniProt P08581); experiment: Inhibition of human MET at 20 uM by FRET assay
[42] = target: Platelet-derived growth factor receptor beta (Homo sapiens) (UniProt P09619); experiment: Inhibition of human PDGFRbeta at 20 uM by FRET assay
[43] = target: Serine/threonine-protein kinase Nek1 (Homo sapiens) (UniProt Q96PY6); experiment: Inhibition of human NEK1 at 20 uM by FRET assay
[44] = target: High affinity nerve growth factor receptor (Homo sapiens) (UniProt P04629); experiment: Inhibition of human NTRK1 at 20 uM by FRET assay
[45] = target: Serine/threonine-protein kinase PAK 4 (Homo sapiens) (UniProt O96013); experiment: Inhibition of human PAK4 at 20 uM by FRET assay
[46] = target: Serine/threonine-protein kinase pim-1 (Homo sapiens) (UniProt P11309); experiment: Inhibition of human PIM1 at 20 uM by FRET assay
[47] = target: Serine/threonine-protein kinase PLK1 (Homo sapiens) (UniProt P53350); experiment: Inhibition of human PLK1 at 20 uM by FRET assay
[48] = target: cAMP-dependent protein kinase catalytic subunit alpha (Homo sapiens) (UniProt P17612); experiment: Inhibition of human PRKACA at 20 uM by FRET assay
[49] = target: Protein kinase C beta type (Homo sapiens) (UniProt P05771); experiment: Inhibition of human PKCbeta1 at 20 uM by FRET assay
[50] = target: RAF proto-oncogene serine/threonine-protein kinase (Homo sapiens) (UniProt P04049); experiment: Inhibition of human RAF1 at 20 uM by FRET assay
[51] = target: Proto-oncogene tyrosine-protein kinase receptor Ret (Homo sapiens) (UniProt P07949); experiment: Inhibition of human RET at 20 uM by FRET assay
[52] = target: Rho-associated protein kinase 1 (Homo sapiens) (UniProt Q13464); experiment: Inhibition of human ROCK1 at 20 uM by FRET assay
[53] = target: Ribosomal protein S6 kinase alpha-3 (Homo sapiens) (UniProt P51812); experiment: Inhibition of human RPS6KA3 at 20 uM by FRET assay
[54] = target: Ribosomal protein S6 kinase beta-1 (Homo sapiens) (UniProt P23443); experiment: Inhibition of human p70S6K at 20 uM by FRET assay; how it was run: as §1
[55] = target: Proto-oncogene tyrosine-protein kinase Src (Homo sapiens) (UniProt P12931); experiment: Inhibition of human SRC at 20 uM by FRET assay
[56] = target: Tyrosine-protein kinase SYK (Homo sapiens) (UniProt P43405); experiment: Inhibition of human SYK at 20 uM by FRET assay
[57] = target: Angiopoietin-1 receptor (Homo sapiens) (UniProt Q02763); experiment: Inhibition of human TEK at 20 uM by FRET assay

T1 sequence (Q16539 whole entry): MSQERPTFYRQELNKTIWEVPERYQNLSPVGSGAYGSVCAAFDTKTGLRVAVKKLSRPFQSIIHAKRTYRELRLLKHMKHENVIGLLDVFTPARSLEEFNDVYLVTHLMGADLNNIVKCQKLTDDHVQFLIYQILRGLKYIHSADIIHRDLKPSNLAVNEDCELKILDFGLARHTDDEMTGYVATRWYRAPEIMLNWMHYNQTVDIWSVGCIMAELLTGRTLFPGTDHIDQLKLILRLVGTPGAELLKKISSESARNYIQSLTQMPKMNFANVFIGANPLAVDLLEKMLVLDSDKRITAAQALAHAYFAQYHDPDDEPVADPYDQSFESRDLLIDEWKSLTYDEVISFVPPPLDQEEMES
Chain of CYP2D6 (P10635 whole entry): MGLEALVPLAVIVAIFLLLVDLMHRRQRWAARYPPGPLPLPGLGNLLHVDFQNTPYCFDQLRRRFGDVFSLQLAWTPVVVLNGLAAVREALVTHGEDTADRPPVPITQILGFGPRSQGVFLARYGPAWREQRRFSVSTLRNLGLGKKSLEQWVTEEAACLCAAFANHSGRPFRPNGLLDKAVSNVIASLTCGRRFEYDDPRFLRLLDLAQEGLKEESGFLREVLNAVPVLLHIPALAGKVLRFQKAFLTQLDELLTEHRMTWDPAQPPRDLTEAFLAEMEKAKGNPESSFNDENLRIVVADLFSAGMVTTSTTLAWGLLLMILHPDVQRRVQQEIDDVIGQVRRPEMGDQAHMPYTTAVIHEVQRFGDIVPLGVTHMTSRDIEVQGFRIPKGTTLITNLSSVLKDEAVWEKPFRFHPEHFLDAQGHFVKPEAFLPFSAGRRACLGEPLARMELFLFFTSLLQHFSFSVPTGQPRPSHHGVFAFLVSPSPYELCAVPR
Chain of Mitogen-activated protein kinase 12 (Homo sapiens) (P53778 whole entry): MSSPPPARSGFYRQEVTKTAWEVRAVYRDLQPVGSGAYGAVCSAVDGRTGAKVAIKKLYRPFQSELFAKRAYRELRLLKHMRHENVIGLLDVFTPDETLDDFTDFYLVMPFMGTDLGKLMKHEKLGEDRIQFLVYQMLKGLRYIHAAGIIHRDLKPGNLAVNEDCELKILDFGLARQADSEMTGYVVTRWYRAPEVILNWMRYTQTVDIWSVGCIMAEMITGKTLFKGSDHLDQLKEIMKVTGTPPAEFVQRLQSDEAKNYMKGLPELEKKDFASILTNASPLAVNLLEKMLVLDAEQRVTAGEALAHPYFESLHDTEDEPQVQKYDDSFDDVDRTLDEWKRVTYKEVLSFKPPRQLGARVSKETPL
Chain of Insulin receptor (Homo sapiens) (P06213 28-758 limits assumed): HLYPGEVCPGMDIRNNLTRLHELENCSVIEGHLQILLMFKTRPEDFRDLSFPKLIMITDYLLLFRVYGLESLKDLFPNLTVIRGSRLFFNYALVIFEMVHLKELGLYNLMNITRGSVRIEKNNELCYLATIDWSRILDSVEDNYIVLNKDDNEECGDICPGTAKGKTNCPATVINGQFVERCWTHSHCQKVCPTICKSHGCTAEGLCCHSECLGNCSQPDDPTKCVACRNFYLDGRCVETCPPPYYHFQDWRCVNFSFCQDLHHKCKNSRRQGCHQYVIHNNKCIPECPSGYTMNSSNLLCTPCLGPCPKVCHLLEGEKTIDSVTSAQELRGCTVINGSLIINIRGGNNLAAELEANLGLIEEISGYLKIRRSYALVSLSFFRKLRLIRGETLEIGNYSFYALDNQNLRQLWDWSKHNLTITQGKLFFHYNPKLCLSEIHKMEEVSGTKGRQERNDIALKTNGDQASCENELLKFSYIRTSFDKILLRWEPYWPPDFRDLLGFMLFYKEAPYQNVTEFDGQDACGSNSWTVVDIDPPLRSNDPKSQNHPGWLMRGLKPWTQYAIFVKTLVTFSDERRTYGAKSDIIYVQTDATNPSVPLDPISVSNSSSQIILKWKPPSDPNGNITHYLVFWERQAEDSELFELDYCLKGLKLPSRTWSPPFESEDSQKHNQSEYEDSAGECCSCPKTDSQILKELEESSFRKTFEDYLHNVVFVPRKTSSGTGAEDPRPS
Chain of Insulin receptor (Homo sapiens) (P06213 763-1382 limits assumed): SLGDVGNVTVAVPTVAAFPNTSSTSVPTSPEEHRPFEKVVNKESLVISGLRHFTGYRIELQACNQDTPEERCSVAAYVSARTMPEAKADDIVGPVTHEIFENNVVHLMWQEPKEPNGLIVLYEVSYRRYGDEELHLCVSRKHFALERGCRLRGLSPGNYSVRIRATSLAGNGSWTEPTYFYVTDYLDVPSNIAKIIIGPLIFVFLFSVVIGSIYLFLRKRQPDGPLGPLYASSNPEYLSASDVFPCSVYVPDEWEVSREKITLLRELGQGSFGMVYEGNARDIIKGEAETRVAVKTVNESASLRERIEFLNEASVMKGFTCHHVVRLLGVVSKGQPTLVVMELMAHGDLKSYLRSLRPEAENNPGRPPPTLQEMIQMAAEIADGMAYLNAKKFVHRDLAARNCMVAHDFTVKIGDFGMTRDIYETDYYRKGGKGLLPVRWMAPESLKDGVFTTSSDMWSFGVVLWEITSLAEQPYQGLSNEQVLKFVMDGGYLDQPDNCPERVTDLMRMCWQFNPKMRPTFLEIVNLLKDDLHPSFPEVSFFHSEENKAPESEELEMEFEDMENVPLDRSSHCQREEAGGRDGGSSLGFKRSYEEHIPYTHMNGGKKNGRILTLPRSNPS
Chain of Tyrosine-protein kinase ABL1 (Homo sapiens) (P00519 whole entry): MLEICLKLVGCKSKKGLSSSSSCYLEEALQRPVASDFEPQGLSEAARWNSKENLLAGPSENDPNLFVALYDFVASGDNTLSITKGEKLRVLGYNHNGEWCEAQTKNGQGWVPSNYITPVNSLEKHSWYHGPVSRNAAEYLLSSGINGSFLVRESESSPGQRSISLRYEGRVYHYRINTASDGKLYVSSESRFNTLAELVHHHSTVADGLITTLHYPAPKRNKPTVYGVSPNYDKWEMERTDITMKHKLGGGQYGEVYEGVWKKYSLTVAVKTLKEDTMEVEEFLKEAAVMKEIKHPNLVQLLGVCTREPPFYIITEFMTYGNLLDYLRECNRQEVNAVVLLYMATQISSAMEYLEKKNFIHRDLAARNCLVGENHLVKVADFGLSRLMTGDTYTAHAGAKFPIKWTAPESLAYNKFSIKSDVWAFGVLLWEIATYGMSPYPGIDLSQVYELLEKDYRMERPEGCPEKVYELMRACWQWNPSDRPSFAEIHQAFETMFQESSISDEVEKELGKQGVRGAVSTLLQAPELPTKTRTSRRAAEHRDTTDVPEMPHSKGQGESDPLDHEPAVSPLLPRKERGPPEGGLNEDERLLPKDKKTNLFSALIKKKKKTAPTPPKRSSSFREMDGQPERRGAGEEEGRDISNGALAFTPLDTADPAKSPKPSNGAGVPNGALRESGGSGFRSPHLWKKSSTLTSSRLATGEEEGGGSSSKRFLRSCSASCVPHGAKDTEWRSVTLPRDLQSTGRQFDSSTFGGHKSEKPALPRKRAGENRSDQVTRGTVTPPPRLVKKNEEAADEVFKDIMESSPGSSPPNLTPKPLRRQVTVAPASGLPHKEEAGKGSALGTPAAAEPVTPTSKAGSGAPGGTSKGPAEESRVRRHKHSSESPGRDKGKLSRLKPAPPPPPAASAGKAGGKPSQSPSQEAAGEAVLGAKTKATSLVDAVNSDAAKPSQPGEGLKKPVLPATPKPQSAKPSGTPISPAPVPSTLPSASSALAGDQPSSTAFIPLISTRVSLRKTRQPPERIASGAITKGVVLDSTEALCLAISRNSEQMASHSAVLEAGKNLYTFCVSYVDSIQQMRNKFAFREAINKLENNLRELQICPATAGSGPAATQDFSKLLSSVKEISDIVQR
Chain of Serine/threonine-protein kinase Nek1 (Homo sapiens) (Q96PY6 whole entry): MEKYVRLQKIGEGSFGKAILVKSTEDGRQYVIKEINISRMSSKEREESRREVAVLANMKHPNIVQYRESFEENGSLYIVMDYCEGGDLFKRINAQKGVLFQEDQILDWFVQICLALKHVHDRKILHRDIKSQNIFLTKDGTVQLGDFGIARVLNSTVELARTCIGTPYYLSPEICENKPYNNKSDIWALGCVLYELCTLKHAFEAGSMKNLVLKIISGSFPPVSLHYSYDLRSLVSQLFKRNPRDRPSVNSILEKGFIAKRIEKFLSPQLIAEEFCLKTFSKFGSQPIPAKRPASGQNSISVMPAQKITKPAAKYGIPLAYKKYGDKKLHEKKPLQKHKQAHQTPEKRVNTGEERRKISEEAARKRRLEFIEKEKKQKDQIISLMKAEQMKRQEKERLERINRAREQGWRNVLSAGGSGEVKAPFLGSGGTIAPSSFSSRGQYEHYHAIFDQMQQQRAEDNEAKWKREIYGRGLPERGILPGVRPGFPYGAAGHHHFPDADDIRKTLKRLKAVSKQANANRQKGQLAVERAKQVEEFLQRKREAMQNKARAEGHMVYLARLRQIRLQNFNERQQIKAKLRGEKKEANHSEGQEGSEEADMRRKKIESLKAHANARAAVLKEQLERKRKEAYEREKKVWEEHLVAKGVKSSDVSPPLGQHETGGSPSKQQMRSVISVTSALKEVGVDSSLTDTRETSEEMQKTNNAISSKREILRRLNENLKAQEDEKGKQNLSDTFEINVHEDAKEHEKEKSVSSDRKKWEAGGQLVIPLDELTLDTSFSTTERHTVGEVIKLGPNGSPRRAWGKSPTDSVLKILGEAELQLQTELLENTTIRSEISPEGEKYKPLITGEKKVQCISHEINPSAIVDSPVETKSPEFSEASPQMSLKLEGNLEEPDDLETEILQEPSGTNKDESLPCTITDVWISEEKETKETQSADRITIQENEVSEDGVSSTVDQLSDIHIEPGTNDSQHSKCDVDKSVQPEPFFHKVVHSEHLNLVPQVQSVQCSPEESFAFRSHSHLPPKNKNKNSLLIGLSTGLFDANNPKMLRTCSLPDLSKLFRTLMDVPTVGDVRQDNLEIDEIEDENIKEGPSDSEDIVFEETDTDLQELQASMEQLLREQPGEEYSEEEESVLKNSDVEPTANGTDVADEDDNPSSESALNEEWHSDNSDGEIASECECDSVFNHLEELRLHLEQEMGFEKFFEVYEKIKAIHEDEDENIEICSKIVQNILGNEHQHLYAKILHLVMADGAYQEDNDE

inhibition [1]: 83%
Structure (SMILES): OCC#Cc1nc(-c2ccc(F)cc2)c(-c2ccncc2)n1C#Cc1ccccc1

Structure (SMILES): C[S+]([O-])c1ccc(-c2nc(-c3ccncc3)c(-c3ccc(F)cc3)[nH]2)cc1 (stereo not given) [SB-203580]
inhibition at 10 µM [2]: 78%

inhibition [1]: 75%
Structure (SMILES): OCCC#Cc1nc(-c2ccc(F)cc2)c(-c2ccncc2)n1C#Cc1ccccc1

inhibition [1]: 53%
Structure (SMILES): OCCC#Cc1nc(-c2ccncc2)c(-c2ccc(F)cc2)n1C#Cc1ccccc1

inhibition [3]: 3%
inhibition at 10 µM [2]: 4%
pIC50 [4]: 6.70
pIC50 [5]: 5.27
inhibition [1]: 100%
Ratio IC50 [6]: > 25
pIC50 [7]: 5.38
inhibition [8]: 15%
inhibition [9]: 72%
inhibition [10]: 29%
inhibition [11]: 7%
inhibition [12]: 9%
inhibition [13]: 5%
inhibition [14]: 36%
inhibition [15]: 3%
inhibition [16]: 8%
inhibition [17]: 84%
inhibition [18]: 23%
inhibition [19]: 41%
inhibition [20]: 8%
inhibition [21]: 17%
inhibition [22]: 6%
inhibition [23]: 44%
inhibition [24]: -1%
inhibition [25]: 5%
inhibition [26]: 7%
inhibition [27]: 1%
inhibition [28]: 4%
inhibition [29]: 36%
inhibition [30]: 5%
inhibition [31]: 48%
inhibition [32]: 10%
inhibition [33]: 92%
inhibition [34]: 6%
inhibition [35]: 14%
inhibition [36]: 12%
inhibition [37]: 21%
inhibition [38]: 88%
inhibition [39]: 3%
inhibition [40]: 14%
inhibition [41]: 11%
inhibition [42]: 10%
inhibition [43]: 11%
inhibition [44]: 1%
inhibition [45]: 8%
inhibition [46]: 3%
inhibition [47]: 7%
inhibition [48]: 50%
inhibition [49]: 80%
inhibition [50]: 82%
inhibition [51]: 21%
inhibition [52]: 15%
inhibition [53]: 0%
inhibition [54]: 7%
inhibition [55]: 27%
inhibition [56]: 3%
inhibition [57]: 5%
Structure (SMILES): C#Cn1c(C#CCCO)nc(-c2ccc(F)cc2)c1-c1ccncc1

inhibition [1]: 63%
Structure (SMILES): OCC#Cc1nc(-c2ccncc2)c(-c2ccc(F)cc2)n1C#Cc1ccccc1

pIC50 [4]: 6.43
Structure (SMILES): OCCc1cc(Cl)n2c(-c3ccncc3)c(-c3ccc(F)cc3)nc2c1

inhibition [1]: 19%
Structure (SMILES): C#Cc1nc(-c2ccncc2)c(-c2ccc(F)cc2)n1C#Cc1ccccc1

inhibition [1]: 28%
Structure (SMILES): C#Cc1nc(-c2ccc(F)cc2)c(-c2ccncc2)n1C#Cc1ccccc1
